For assay [1], the target named is (Lyso)-N-acylphosphatidylethanolamine lipase (Mus musculus) (UniProt Q8VD66). Kind of assay: mouse ABHD4 hydrolase blockers, triplicate – biochemical, fluorescence polarization, confirmation (AID 720658;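 active = mean inhibition across replicates above the hit cutoff set in the primary screen, cut at about 30% in these data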). The conditions noted are these: purified mABHD4, FP-Rh probe fluorescence polarization; at 8.92 µM; hits give high values. An outline of the steps: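 Test system: wild-type mouse ABHD4. Medium: HEPES-saline buffer with 0.01% Pluronic F-127. Doses: single nominal compound dose 8.92 µM, 0.89% DMSO final. Timing: pre-incubation 45 min, probe exposure 60 min, 25 °C. Technique: FP readout, ex 525 nm, em 598 nm. Control set: S159A mutant ABHD4 plus DMSO as 100%, wild-type plus DMSO 0%.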

The target in assay [2] is Oxysterols receptor LXR-beta (Homo sapiens) (UniProt P55055). Kind of assay: nonspecific reporter activation via LXR – cell-based, luminescence, HEK293, H. contortus campaign, counter-screen for hcDAF-12 agonist project, confirmation (AID 743027). The conditions noted are these: HEK293 Gal4-LXR tk-luc reporter, 24 h, at 6.8 µM, hits give high values, normalized: DMSO 0%, positive control 100%. An outline of the steps:
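Assay system: Gal4-LXR and tk-luc reporter transfected HEK293 cells; Compound: 6.8 µM single dose; Times: one-day compound treatment at 37 °C; Technique: One-Glo luciferase luminescence; Read-out basis: % activation relative to DMSO and positive-control wells; Benchmarks: DMSO low control, positive-control high control; Repeats: three replicates per compound.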

In assay [3] the test system is Nuclear hormone receptor DAF-12 (Haemonchus contortus). In words: hcDAF-12 luciferase reporter activation, retest – cell-based, luminescence, HEK293, lit1-tk-luc, triplicate, confirmation (AID 743032;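 active = mean activation across triplicate tests above the threshold derived from the earlier primary screen, cut at about 5.5% in these data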;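 also: 0% = DMSO only wells and 100% = 3 µM Δ7-dafachronic acid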). The conditions noted are these: HEK293 hcDAF-12 lit1-tk-luc reporter, at 6.8 µM, hits give high values, % of Δ7-dafachronic acid response.

The other results are listed elsewhere or left out. A number with no mark means an inactive call. Calls of active or inactive are those of the source.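 The calls were made as follows, unless noted: active = mean percent activation of the reporter above a cutoff set as the average over tested compounds plus their standard deviation; inactive = the rest.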

Consider 40 compounds from PubChem BioAssay.

Sequence of (Lyso)-N-acylphosphatidylethanolamine lipase (Mus musculus) (Q8VD66 whole entry, looked up): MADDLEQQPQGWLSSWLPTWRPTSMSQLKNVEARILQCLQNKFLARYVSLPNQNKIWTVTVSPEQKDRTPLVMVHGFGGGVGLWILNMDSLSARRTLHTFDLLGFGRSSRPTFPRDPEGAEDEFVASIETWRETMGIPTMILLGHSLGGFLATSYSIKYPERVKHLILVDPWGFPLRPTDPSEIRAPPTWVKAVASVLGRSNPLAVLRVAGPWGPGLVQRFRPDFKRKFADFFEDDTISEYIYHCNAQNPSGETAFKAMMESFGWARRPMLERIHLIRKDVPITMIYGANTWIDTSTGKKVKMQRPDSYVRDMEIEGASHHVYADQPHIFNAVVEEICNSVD
Sequence of Oxysterols receptor LXR-beta (Homo sapiens) (P55055 whole entry, looked up, the tested form may be a part): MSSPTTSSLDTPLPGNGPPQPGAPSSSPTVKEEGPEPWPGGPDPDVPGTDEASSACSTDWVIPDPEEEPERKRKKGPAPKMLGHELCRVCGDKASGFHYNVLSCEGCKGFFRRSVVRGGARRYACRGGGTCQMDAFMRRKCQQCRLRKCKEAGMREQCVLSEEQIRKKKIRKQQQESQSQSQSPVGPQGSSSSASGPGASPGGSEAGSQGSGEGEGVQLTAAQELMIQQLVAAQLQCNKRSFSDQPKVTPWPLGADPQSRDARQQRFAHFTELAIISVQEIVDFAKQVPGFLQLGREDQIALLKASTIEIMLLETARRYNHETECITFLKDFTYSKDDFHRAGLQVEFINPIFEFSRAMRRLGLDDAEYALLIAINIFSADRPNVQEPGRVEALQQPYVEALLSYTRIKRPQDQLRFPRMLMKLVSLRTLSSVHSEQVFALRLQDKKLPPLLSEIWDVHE

On to `Nc1[nH]c(C(=O)c2ccc(Br)cc2)c(-c2ccc3c(c2)OCO3)c1C(=O)NCCc1c[nH]c2ccccc12`, for which the inhibition in assay [1] was 36.9% (active).

Consider `C/C(=N/NC(=S)Nc1ccccc1)c1ccc2c(c1)OCO2`, for which the figures for the activation in assay [2] and in assay [3] were 0.01% and 0.89%, respectively.

As for `CC(=O)Oc1ccc(N(C(C)=O)S(=O)(=O)c2ccc3ccccc3c2)cc1Br`, in assay [1], the inhibition was 30.6% (active).

Take `CCOC(=O)C1=C(C)N=C2c3ccccc3C(=O)C2C1c1ccc(Br)cc1` (configuration not stated): the inhibition in assay [1] is 44.8% (active).

`O=C(N/N=C\C1CC=CCC1)c1ccc(Br)o1` (configuration not stated): the activation is -0.16% in assay [2] and 0.29% in assay [3].

For the compound `Cn1ccnc1SCC(=O)Nc1ccc2c(c1)OCCO2`, the activation is 0.85% in assay [2] and 2.69% in assay [3].

With `O=[N+]([O-])c1ccc2oc(-c3cccc(O)c3)nc2c1`, the values for the activation in assay [2] and in assay [3] were 1.82% and 20% (active), respectively.

On to `O=C(Oc1ccc([N+](=O)[O-])cc1)c1ccc2ccccc2n1`, for which the activation in assay [2] is -0.2%; in assay [3], 4.02%.

As to `CC(C)c1ccc(C=NNc2ccc([N+](=O)[O-])cn2)cc1`, the activation in assay [2] was 1.84%; in assay [3], 12% (active).

`O=C(O)CN1c2cccc3cccc(c23)S1(=O)=O`: the activation in assay [2] was -0.29%; in assay [3] it was 1.3%.

`CCOc1ccc(C2c3[nH]c4ccccc4c3CCN2Cc2cn(CC)nc2C)cc1` (configuration not stated): the values for the activation in assay [2] and in assay [3] were -0.18% and 3.63%, respectively.

With `CCc1ccc(-c2cc(C(=O)NN3CCN(C)CC3)c3ccccc3n2)cc1`, the activation in assay [2] was -0.24%; in assay [3], 0.58%.

For `CC(=O)N1C(=O)/C(=C2\SC(=S)N(NC(=O)c3ccc(O)cc3)C2=O)c2ccccc21`, the activation was -0.17% in assay [2] and 1.25% in assay [3].

For the compound `COc1ccc(-c2cn3ccc(C)cc3n2)cc1`, the activation is 1.71% in assay [2] and 9.09% (active) in assay [3].

In the case of `Cc1cc(O)c(C(=O)/C=C/c2c(F)c(F)c(F)c(F)c2F)c(=O)o1`, the activation in assay [2] was -0.23%; in assay [3], -1.06%.

Regarding `COc1ccccc1-c1nnc(NC(=O)c2ccc3ncsc3c2)o1`, the activation in assay [2] was 0.28%; in assay [3], 10.3% (active).

With `COC(=O)C1=NN(c2ccccc2)C2C(=O)N(c3ccccc3OC)C(=O)C12` (configuration not stated), the activation in assay [2] was -0.15%; in assay [3], -0.03%.

For `O=C(O)c1ccccc1CSc1nc2ccccc2s1`, the activation was 0.24% in assay [2] and 9.05% (active) in assay [3].

Regarding `Cc1ccc(C(=O)O/N=C(\N)c2ccccn2)cc1Cl`, the values for the activation in assay [2] and in assay [3] were 1.52% and 4.81%, respectively.

In the case of `Cc1nc2cc(NC(=O)Nc3cccc(F)c3)ccc2n1C`, the results for the activation in assay [2] and in assay [3] were 1.98% and 11.2% (active), respectively.

In the case of `COc1ccccc1C(=O)NCc1nnc(SC(C)C(=O)Nc2nccs2)n1C` (configuration not stated), the results for the activation in assay [2] and in assay [3] were -0.14% and 4.95%, respectively.

Take `CNc1nc(Nc2ccc(C)c(Cl)c2)nc(N)c1[N+](=O)[O-]`: the activation was 0.77% in assay [2] and 10.9% (active) in assay [3].

As for `NNC(=O)C1CCCn2c1nc1sc3c(c1c2=O)CCCC3` (configuration not stated), the figures for the activation in assay [2] and in assay [3] were -0.2% and 4.24%, respectively.

Regarding `NS(=O)(=O)c1ccc2nc(NC(=O)CS(=O)(=O)c3ccc(F)cc3)sc2c1`, the activation in assay [2] is -0.28%; in assay [3], 3.34%.

With `Cc1ccc2cc(/C=N/Nc3ccc(C(=O)O)cc3)c(Cl)nc2c1`, the activation was 0.97% in assay [2] and 8.18% (active) in assay [3].

For the compound `COc1ccccc1NC(=O)c1ccc(C)s1`, the figures for the activation in assay [2] and in assay [3] were 0.6% and 8.4% (active), respectively.

For the compound `N#Cc1c(NC(=O)C2CCCO2)sc2c1CCCCC2` (configuration not stated), the activation was 1.18% in assay [2] and 6.65% (active) in assay [3].

For the compound `Cc1ccccc1C(=O)N[C@H](C(=O)N1CCC[C@H]1C(=O)NCc1ccccc1)C(C)C`, the activation in assay [2] is -0.15%; in assay [3], 0.18%.

For `CCS(=O)(=O)N1Cc2ccccc2CC1C(=O)Nc1nc2ccc(F)cc2s1` (configuration not stated), the activation in assay [2] was 0.39%; in assay [3], 6.53% (active).

On to `C/C(=N/NC(=O)c1ccc(Br)o1)c1ccc(C)o1`, for which the activation in assay [2] was -0.01%; in assay [3], 4.27%.

As to `COc1cc2ccccc2cc1C(=O)Nc1ccccc1C`, the activation is 0.82% in assay [2] and 9.11% (active) in assay [3].

Turning to `Cc1ccc(S(=O)(=O)Nc2nc3ccccc3nc2N2CCc3ccccc3C2)cc1`, the values for the activation in assay [2] and in assay [3] were 0.14% and 8.94% (active), respectively.

With `Cc1nn(CCOc2ccccc2)c(=O)n1-c1ccccc1F`, the activation in assay [2] is 0.49%; in assay [3] it was 5.42%.

Consider `CC(C)(C)OC(=O)N/N=C/c1ccc(C(=O)O)cc1`, for which the values for the activation in assay [2] and in assay [3] were -0.15% and 0.76%, respectively.

As for `Fc1ccc2nc(Nc3nc4c(s3)CCCC4)sc2c1`, the activation in assay [2] was 1.24%; in assay [3] it was 11.5% (active).

Turning to `Cc1c(C=O)c2ccccc2n1CC(=O)O`, the activation is -0.12% in assay [2] and 1.56% in assay [3].

For `Cc1cccc(-c2nc3ccccc3c(=O)n2NC(=O)Cc2ccc(Cl)cc2)c1`, the activation is -0.04% in assay [2] and 0.97% in assay [3].

As to `COc1ccccc1OCc1nc2ccccc2s1`, the activation was 1.64% in assay [2] and 17.7% (active) in assay [3].

Turning to `O=C(Cn1ccc([N+](=O)[O-])n1)NCc1cccs1`, the figures for the activation in assay [2] and in assay [3] were -0.27% and 1.71%, respectively.

For the compound `O=C(Nc1ccc(Cl)cc1)C1c2cccc[n+]2CC(=O)N1Cc1ccc2c(c1)OCO2` (configuration not stated), the activation in assay [2] is -0.2%; in assay [3], 2.78%.
